NR2E3 ag-1: activates human photoreceptor nuclear receptor NR2E3; inhibition of corepressor binding, % at 4.78 µM; 0.12% of 320,000 active; GST-NR2E3/biotin-RetCOR TR-FRET, 1536-well;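 active = percent inhibition above the cutoff of mean plus 3 SD of all tested compounds, set per screening campaign, cut at about 20% in these data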;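 note: 0% = DMSO wells and 100% = biotin wells as full block of FRET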
Target sequence (Q9Y5X4 whole entry, looked up): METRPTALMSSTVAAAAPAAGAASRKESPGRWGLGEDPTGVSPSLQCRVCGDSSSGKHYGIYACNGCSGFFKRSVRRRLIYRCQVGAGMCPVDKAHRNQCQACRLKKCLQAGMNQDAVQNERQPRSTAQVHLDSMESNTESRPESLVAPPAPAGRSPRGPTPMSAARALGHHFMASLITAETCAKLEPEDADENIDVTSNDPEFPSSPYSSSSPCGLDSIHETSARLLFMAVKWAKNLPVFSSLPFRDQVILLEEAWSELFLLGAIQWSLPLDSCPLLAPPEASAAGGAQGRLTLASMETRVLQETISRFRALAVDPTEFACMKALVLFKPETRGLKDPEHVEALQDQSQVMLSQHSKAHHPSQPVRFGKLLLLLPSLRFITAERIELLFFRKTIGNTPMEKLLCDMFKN
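System: GST-tagged NR2E3 plus biotinylated RetCOR corepressor; Buffer or medium: pH 7.5 Tris-based buffer; Probe or stimulus: RetCOR corepressor, biotinylated, 7 nM; Doses: compound at 4.8 µM, single dose; Schedule: 5 h incubation at 4 °C; Technique: time-resolved FRET; Evaluation: percent inhibition of TR-FRET ratio; Replication: one well per compound, singlicate testing.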
SMARCA2 act: increases SMARCA2 function in MMTV reporter cells | MG213 cells, MMTV-luciferase reporter, dexamethasone, overnight | activation, % at 9.1 µM | 1% of 370,000 active | AID 652017; in the data active = activation above about 7.8%;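 note: 0% = vehicle wells and 100% = reference activator wells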
DAX1 inh-1: blocks DAX1 repression of SF-1 activated StAR promoter. HEK293T StAR-luciferase reporter, SF-1/DAX-1 repression relief. inhibition, % at 6.8 µM. 1.1% of 370,000 active;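 active = inhibition above the mean over all tested compounds plus 3 SD, cut at about 3.6% in these data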;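 note: 0% = DAX-1 cells with DMSO and 100% = cells lacking DAX-1 with DMSO; higher inhibition means more luminescence from relief of DAX-1 repression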
DAX1 inh-2: inhibitors of human orphan nuclear receptor DAX1 (NR0B1); HEK293 Gal4-DAX1 luciferase reporter, luminescence; inhibition, % at 6.75 µM; 0.99% of 340,000 active; AID 504766;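 active = inhibition above the mean over all tested compounds plus 3 SD, cut at about 4.2% in these data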;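 note: 0% = DAX1-transfected cells with DMSO and 100% = empty-vector control cells with DMSO; inhibition shows as a rise in luminescence from relieved DAX1 repression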
Target sequence (P51843 207-470 limits assumed): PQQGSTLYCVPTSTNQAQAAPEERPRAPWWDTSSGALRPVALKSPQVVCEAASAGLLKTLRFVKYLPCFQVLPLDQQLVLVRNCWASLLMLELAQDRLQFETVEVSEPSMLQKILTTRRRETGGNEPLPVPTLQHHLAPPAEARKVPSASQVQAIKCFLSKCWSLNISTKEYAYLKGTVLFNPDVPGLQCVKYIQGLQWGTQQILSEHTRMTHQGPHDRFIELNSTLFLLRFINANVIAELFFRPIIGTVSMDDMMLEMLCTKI
GASC-1 inh: blocks human GASC-1 demethylase activity | AID 2099 | Q9H3R0 | 0.069% of 330,000 active | GST-JMJD2C(1-420) H3K9me3 demethylation, DELFIA europium | inhibition, % at 2.35 µM;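 active = more than half of a compound's replicate wells show inhibition beyond 50%, single wells judged on their own value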;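 note: signal counts dimethyl H3K9 product captured on neutravidin plate; 0% = median of DMSO wells and 100% = 0.3 times that DMSO median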
NR2E3 ag-2: human photoreceptor-specific nuclear receptor agonism; Q9Y5X4; CHO-S Gal4-NCOR/VP16-NR2E3 two-hybrid, luciferase; inhibition of corepressor binding, % at 3.98 µM; 0.35% of 360,000 active;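 active = inhibition above the mean of all tested compounds plus 3 SD, cut at about 70% in these data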;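 note: 0% = DMSO with NR2E3 transfected cells and 100% = cells lacking NR2E3 construct; higher means lower luciferase signal from less NR2E3 corepressor binding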
SMARCA2 conf: SMARCA2 activation, confirmation screen; shares compounds with SMARCA2 act; activation, % at 9.1 µM; 30% of 3,500 active; MG213 cells, MMTV-luciferase with dexamethasone, luminescence, overnight; MG213 cells expressing E1A, Rb sequestered; DMSO wells 0%, reference activator 100%; AID 652260;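 active = activation above its plate's cutoff, the mean activation of tested wells plus 3 SD, cut at about 7.9% in these data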
GAL4-VP16 Luc: GAL4-VP16 reporter activation counter-screen. 41% of 3,500 active. HEK293 GAL4-VP16 pG5luc reporter, luciferase luminescence; scaled: DMSO wells 0%, SAHA wells 100%. activation, % at 9.1 µM. shares compounds with SMARCA2 act;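 active = activation above the solvent-only control well mean plus 3 SD, averaged across control plates, cut at about 5.2% in these data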
Starred values were filed as active, the others as inactive; · = no result shown. This is a sample that favours compounds with a hit; in the whole collection about 3.2% have one here.

SMILES | NR2E3 ag-1 | SMARCA2 act | DAX1 inh-1 | DAX1 inh-2 | GASC-1 inh | NR2E3 ag-2 | SMARCA2 conf | GAL4-VP16 Luc
O=C(c1ccccc1)c1cc2cc(Cl)ccc2[nH]1 | -6 | 4 | 1 | 2 | -4 | -99 | · | ·
O=C(Nc1ccc2c(c1)OCCO2)NC12CC3CC(CC(C3)C1)C2 | -1 | 20* | 2 | 1 | -9 | -93 | 12* | 11*
CCCC[C@@H]1C(=O)N2N=Cc3cc(C)c(C)cc3[C@H]2N2N=Cc3cc(C)c(C)cc3[C@@H]12 | · | -6 | 0 | · | · | · | · | ·
COC(=O)[C@]12C[C@H](CC(=O)NCC3CCCCC3)C(=O)N(CCc3ccc(OC)c(OC)c3)C1=C[C@H](COCc1ccccc1)O[C@@H]2C | · | -1 | 1 | · | · | · | · | ·
O=C(Nc1ccc(F)cc1F)C1CCN(S(=O)(=O)c2cccnc2)CC1 | -2 | 8.3* | 0 | 3 | -12 | -7 | 0 | 0
Cc1ccc(/C=C/C2=NN(C)C(=O)CC2)cc1 | 3 | 8.3* | 3 | 1 | -1 | -64 | 6 | 6.6*
Cc1nn(-c2ccccc2)c(N)c1-c1ccccc1 | 2 | 11* | 1 | -1 | -16 | -39 | 8.2* | 12*
COc1cc(C)nc(NC(=O)NC(=O)c2ccc(C(F)(F)F)cc2)n1 | 1 | 8.1* | 0 | 1 | 15 | 11 | 0 | 0
N=c1c2c(-c3ccccc3)c(-c3ccccc3)n(Cc3ccccc3)c2ncn1CCO | -2 | 8.7* | -1 | -1 | -14 | -9 | 2 | -2
O=C(c1ccc(F)cc1)c1cc2ccccc2o1 | -2 | 11* | 1 | 2 | -3 | -59 | 8 | 7.4*
C=C1C(=O)[C@]23C[C@H]1CC[C@H]2[C@]1(C)CCC[C@@](C)(C(=O)OC)[C@H]1C[C@@H]3O | · | -7 | -7 | · | · | · | · | ·
O=C(Nc1ccc(-c2nc3ccccc3[nH]2)cc1)c1ccc2c(c1)OCO2 | -16 | 19* | 0 | -1 | -2 | -60 | 13* | 4
CCCCNc1ncnc2c1cnn2-c1ccc(Cl)cc1 | 0 | 10* | 1 | -1 | 0 | -158 | 5 | 9.8*
COCc1nnc(NS(=O)(=O)c2ccccc2)s1 | 2 | -6 | 0 | -1 | -13 | -20 | · | ·
O=C(NC(=S)Nc1cccnc1Cl)c1ccc(Cl)cc1 | -2 | 9.9* | 3 | 1 | 37 | -57 | 3 | 8.9*
CCOCC(=O)NC(=O)N1C[C@H]2CON(C)[C@H]2C[C@H]1c1ccc(OC)cc1 | · | -3 | 0 | · | · | · | · | ·
c1cc2ccc3ccc(-n4cnnn4)c4ccc(c1)c2c34 | 2 | 8.7* | -1 | 0 | 172 | -49 | -2 | -1
COc1ccc(NC(=O)O/N=C/c2ccccc2Cl)cc1 | 7 | 10* | 0 | 1 | -25 | -75 | 4 | 3
Oc1ccc(CCNc2c3ccccc3nc3ccccc23)cc1O | -1 | 8.4* | 0 | 0 | 16 | -9 | 25* | 2
CN1CCN(c2ccc(NC(=O)c3ccc(-c4ccc(Cl)cc4)o3)cc2)CC1 | 7 | 9.1* | -4 | 0 | -5 | -19 | 7 | 0
Cc1ccc(-n2c(C)cc(-c3csc(N)n3)c2C)cc1 | 2 | 12* | -1 | -1 | -2 | -8 | -10 | -1
CC(=O)c1c(C)[nH]c(C(=O)Nc2cccc(C)c2C)c1C | 0 | -3 | 0 | 3 | -5 | -5 | · | ·
COc1ccc(OC)c(S(=O)(=O)N2CCC(C(=O)Nc3cccc(C)c3C)CC2)c1 | 3 | 8.4* | -1 | -1 | -9 | -18 | -2 | 1
Cn1c(CNC(=O)c2ccccc2F)cc2ccccc21 | -2 | 0 | 0 | 1 | -5 | 2 | · | ·
CCOC(=O)N1CCN(c2c(N3CCC(N4CCCCC4)CC3)c(=O)c2=O)CC1 | 4 | 8.0* | 3 | 1 | 10 | 11 | 0 | 2
SMILES | NR2E3 ag-1 | SMARCA2 act | DAX1 inh-1 | DAX1 inh-2 | GASC-1 inh | NR2E3 ag-2 | SMARCA2 conf | GAL4-VP16 Luc
Cc1nn2cc(-c3ccc(Cl)cc3)nc2s1 | 0 | 8.7* | 3.9* | 2 | 1 | -125 | 2 | 10*
CC(=O)Nc1ccc(CNc2nc(NC(C)C)nc3cc(-c4ccccc4)sc23)cc1 | · | -10 | 2 | · | · | -55 | · | ·
COC(=O)c1cnn2c3c(c(C)nc12)CCCC3 | 3 | 11* | 1 | 0 | -7 | -38 | 7 | 5
CCN(CC)C(=O)CC[C@H]1CC[C@]2(CCCN(Cc3cccc4ccccc34)C2)O1 | · | 0 | 0 | · | · | · | · | ·
COc1ccc(CC(/C=C/c2ccc(F)cc2)c2ccccc2)cc1 (stereo not drawn) | · | -2 | -1 | · | · | · | · | ·
CCOC(=O)c1ccc2[nH]c3c(c2c1)CCCC3 | 1 | 13* | 1 | 2 | 9 | -84 | 7 | 8.9*
COc1cccc(-c2nc(-c3ccccn3)no2)c1 | 0 | -5 | -1 | · | 1 | · | · | ·
O=C(Nc1nc2ccccc2n1CCN1CCOCC1)c1ccc(Cl)cc1 | -4 | 8.0* | 0 | 0 | -14 | -20 | -3 | 2
CCN(CC)c1ccc(NC(=O)c2ccc3c(c2)OCO3)cc1 | -6 | 10* | 1 | 0 | -4 | -131 | 4 | 11*
CC(=O)NCCCC(=O)NC(CCC(=O)OCc1ccccc1)C(=O)OCc1ccccc1 (stereo not drawn) | 2 | 8.0* | 2 | 0 | -7 | -3 | -3 | 1
CCC(=O)Nc1cc(Cl)ccc1C(=O)O | 0 | 9.4* | 1 | 1 | -7 | -8 | -3 | 2
O=c1c2[nH]c3cccc(Cl)c3c2ncn1CCN1CCCCC1 | -1 | 1 | 0 | 1 | 17 | -23 | · | ·
COC(=O)C[C@H]1CC[C@H]2[C@H](COc3ccc(NC(=O)Cc4cccs4)cc3C(=O)N2C)O1 | · | -1 | 1 | · | · | · | · | ·
N#CCC[C@H]1CC[C@]2(CCCN(C(=O)C3CCCC3)C2)O1 | · | 3 | 0 | · | · | · | · | ·
CN1N=C(C(=O)NC2CCCc3c2cnn3-c2ccc(F)cc2F)CCC1=O (stereo not drawn) | 2 | -2 | -6 | -1 | -8 | -5 | · | ·
O=c1c(O[C@H]2O[C@@H](CO)[C@H](O)[C@@H](O)[C@@H]2O)c(-c2ccc(O)cc2)oc2cc(O)cc(O)c12 | 1 | 3 | 0 | 2 | -4 | -19 | · | ·
Cc1c(Cl)cnc(NC(=O)COC(=O)CCc2nc3ccccc3s2)c1Cl | 3 | 9.3* | 0 | 1 | -12 | -4 | -2 | 0
Cc1cccc(C)c1NC(=O)CN(C)C(=O)c1cccc(S(=O)(=O)N2CCN(c3ccccc3)CC2)c1 | 3 | -2 | -3 | -1 | 7 | 24 | · | ·
CCN(CC)CCC(=O)Nc1cccc2c1C(=O)c1ccccc1C2=O | -1 | 33* | 0 | · | 13 | -34 | 95* | 4

From PubChem BioAssay
